Results from the EternaBench riboswitch data.

System: MS2 coat protein
Test: apparent Kd, MS2 coat protein; higher = weaker binding; RNA-MaP array
Procedure, shortened: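 Apparent Kd was taken as the median of binding curves fitted cluster by cluster. The designed RNAs were made by transcription of sequenced DNA templates on an Illumina sequencing chip and exposed to fluorescently labeled MS2 coat protein (1.5 nM to 3 μM) at room temperature, with or without input ligand, for 0.8–1.5 h at the lowest and 10–20 min at the highest concentrations. Any design measured on fewer than 10 clusters was left out.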

[1] = designed as: ON switch for flavin mononucleotide, no ligand
[2] = ligand present: flavin mononucleotide, designed as: ON switch for flavin mononucleotide
[3] = designed as: OFF switch for flavin mononucleotide, no ligand
[4] = ligand present: flavin mononucleotide, designed as: OFF switch for flavin mononucleotide
[5] = designed as: OFF switch for theophylline, no ligand
[6] = ligand present: theophylline, designed as: OFF switch for theophylline

Sequence | apparent Kd [1] | apparent Kd [2] | apparent Kd [3] | apparent Kd [4] | further results
AGCGCCUUAUCAGGAUAUAUGCGCAUGAAGUAGGUACACAUGAGGAUCACCCAUGUCCGGGGAACAUAGAAGGGAUAGAAGUAG | 86.9 nM | 48.7 nM | – | – | –
UCGGCACAUGAGGAUCACCCAUGUAAGGAUAUACGAAGCUUGCAGUCGCUGUUAUUUGGUAGAAGGUACCCUCG | – | – | 14.5 nM | 12.5 nM | –
AGAACUUUGGUGGAUACCAGCUUCUGGCCAUCCUUCAAAUACAUGAGGAUCACCCAUGUUAGCCCUUGGCAGCCAACAUAGACUG | – | – | – | – | apparent Kd [5]: 22.4 nM; apparent Kd [6]: 222 nM
CAUUUCUUCACAGGAUAUGCCGUACAUGAGGAUCACCCAUGUGGGUGGGCGUAGCACUGUAGUGCGCAGAAGGGUGGAUCCGAC | – | – | 113 nM | 79.2 nM | –
CACUGGUACGAGAAGGCACCUGAAGUUGAGAAGUGAGGAUAUCGAAAUAAACACAUGAGGAUCACCCAUGUGAUCCAAGGACGA | – | – | 121 nM | 91.6 nM | –
UAAGAAUCAGGAUAUACAGAAAGAUCAACAAAGAGCCAUAAACAUGAGGAUCACCCAUGUAGAAGGGAACAAAU | – | – | 8.14 nM | 7.77 nM | –
GGUUAACAUGAGGAUCACCCAUGUAAGGAUAUCGGGCUGUCCAGGCGAUAGUACACGUCGAGAAGGUACGCGGU | – | – | 10.8 nM | 12.2 nM | –
UCAGUGUCAGGAUAUUCUAACGAGGGUAGUGCGCCCUUUGUGAAGAAGGGACAUGAGGAUCACCCAUGUACUUG | – | – | 51.2 nM | 125 nM | –
AAACACAACCAGAAGGCCAAAACAUGAGGAUCACCCAUGUAGAUAAGAAGAGUAAGCACUGUCAUGGAGGAUAUGGGUCAAAAC | 20.8 nM | 7.12 nM | – | – | –
CUCAUGAGGAAGAAGGAUUAGGUCAGUGCAGUAAUAGGAUAUUCGUAACACAUGAGGAUCACCCAUGUCUACUCCGGAGCGACA | 182 nM | 81.1 nM | – | – | –
AUAAACUAACAUGAGGAUCACCCAUGUAUGGAGAAAAUACCUAGAAGGAGGAUAUUUACAACAUCCAAGGAUAUAGGAGCCUCA | 68.1 nM | 42.4 nM | – | – | –
GUGGCAGGUGUCAGCCACAUGAGGAUCACCCAUGUUACUGAUCAGGAUAUUCGUGUGCGUCGCCGGAAGAAGGGAUUUGGACAU | – | – | 123 nM | 64.1 nM | –
AAUUGAAUGGUAAGGAUAUAGGGUCGCGCCGAACGCUAGAAGGUACAUGAGGAUCACCCAUGUUGUGCGUCUUC | – | – | 16.9 nM | 17.7 nM | –
UUCCACCUAAAGCGUUGCCCUCGUGAUGAUACCAGUUUCAGCGGUAACCCUUGGCAGCAUCGGACAUGAGGAUCACCCAUGUGGA | – | – | – | – | apparent Kd [5]: 106 nM; apparent Kd [6]: 213 nM
ACAUGAGGAUCACCCAUGUACAUUUAUACUGGGAGACUAUCGUAGGAUAUAUGAACAAGCAUUCUAUAGAAGGACGAAAAGAUC | – | – | 59.4 nM | 40.4 nM | –
CCAGGGCUCGAGAAGGCCCGCGCGGUUCAGUACGUAGGUACAUGAGGAUCACCCAUGUCGGAUUGGGAGGAUAUCGAUUCUUGU | 335 nM | 80.1 nM | – | – | –
UCAGGUCCGAAGAAGGCGAAGCAACAUUACUAUCGAGGAUAUUCUACAUGAGGAUCACCCAUGUCACCAUCGAUGACAGAGAAU | – | – | 7.65 nM | 7.93 nM | –
CCUCGUCCGUACAUGAGGAUCACCCAUGUGAGCCCUAAACCCAGAAGGCAAUGAAUACCUAUUCUUGAGGAUAUGGAUCACCGU | – | – | 279 nM | 185 nM | –
AUGGUCUCUUAAGGAUAUAGCUAUACAGAGCGCACGUAGGUUAAAUACAUGAGGAUCACCCAUGUCUAGAAGGUAAGUACCGGA | 11.6 nM | 11.1 nM | – | – | –
UCACGGUCAGGAUAUCCUACCUUAGGGCAACCAUGGUAAACGGAGAAGGGACAUGAGGAUCACCCAUGUACAGC | – | – | 12.9 nM | 26.8 nM | –
GAAUGAAUACAAGGAUAUCCCACAUGAGGAUCACCCAUGUAAAUACAAAUGUAAUACGUUGCUAAGGAGAAGGUGUAGAACAAA | 113 nM | 28.9 nM | – | – | –
